{"source": "paper PMC3158820", "about": "(ACS chemical biology, 2011)", "key": {"[1]": {"tested_on": "HeLa mitochondrial lysate immunodepleted of Lon", "test": "FRETN 89–98 cleavage in Lon-immunodepleted HeLa mitochondrial lysate", "type": "biochemical, human", "conditions": "10 µM DBN93, 100 µM FRETN 89–98, 1 mM ATP; at least three trials", "how_it_was_run": "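Affinity-purified anti-hLon was incubated overnight at 4 °C with HeLa mitochondria in 25 mM Tris pH 7.5, 100 mM NaCl, 0.1% Tween 20. Protein A agarose was pelleted, and the supernatant was desalted into 50 mM KPi pH 7, 20% glycerol, 0.1% Tween 20, then Bradford-quantified. Emission at 420 nm (ex 320 nm) was read for 1 hr.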"}, "human 20S proteasome": {"tested_on": "human 20S proteasome", "test": "Steady state peptidase activity assay", "type": "biochemical", "conditions": "2 µM DBN93, 200 nM human 20S proteasome, 100 µM FRETN 89–98, 500 µM ATP", "how_it_was_run": "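Run in 50 mM HEPES pH 8.0, 5 mM Mg(OAc)₂, 2 mM DTT at 37 °C, with reactions started by adding 20S proteasome. Cleavage was read as fluorescence emission at 420 nm (ex 320 nm). Rate was taken from the slope of the linear phase of the time course.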"}, "human ClpXP [2]": {"tested_on": "human ClpXP", "test": "Inhibition of α-casein degradation by hClpXP", "type": "biochemical", "conditions": "10 µM DBN93, 10 µM casein, 2 µM ClpX and 2 µM ClpP, 5 mM ATP, SDS-PAGE", "how_it_was_run": "(§1)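 Digests in 50 mM Tris pH 8.1, 15 mM Mg(OAc)₂, 5 mM DTT were run at 37 °C ±inhibitor. Aliquots were quenched with SDS loading dye at time points from 0 to 90 min, run on 12.5% SDS-PAGE and stained with Coomassie Blue.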"}, "human ClpXP [3]": {"tested_on": "human ClpXP", "test": "Steady state peptidase activity assay", "type": "biochemical"}, "[4]": {"tested_on": "Lon in isolated rat liver mitochondria", "test": "In organello degradation of 35S-labeled StAR in isolated mitochondria", "type": "cell-based", "how_it_was_run": "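³⁵S-Met StAR precursor was made by in vitro transcription and reticulocyte-lysate translation, then imported for 30 min at 30 °C into rat liver mitochondria (600 µg) in HSB buffer with ATP, GTP, NADH and creatine kinase system. Non-imported protein was removed with trypsin on ice, then trypsin inhibitor. Pellets were chased at 30 °C ±inhibitor, TCA-precipitated, run on 12% SDS-PAGE with autoradiography, and bands quantified. Mean of 3 independent experiments, SEM, Student's t-test.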"}, "S. Typhimurium Lon": {"tested_on": "S. Typhimurium Lon", "conditions": "cited from earlier work"}, "human Lon [5]": {"molecular_target": "T1, human Lon (Homo sapiens, UniProt P36776)", "T1 sequence (P36776 68-959)": "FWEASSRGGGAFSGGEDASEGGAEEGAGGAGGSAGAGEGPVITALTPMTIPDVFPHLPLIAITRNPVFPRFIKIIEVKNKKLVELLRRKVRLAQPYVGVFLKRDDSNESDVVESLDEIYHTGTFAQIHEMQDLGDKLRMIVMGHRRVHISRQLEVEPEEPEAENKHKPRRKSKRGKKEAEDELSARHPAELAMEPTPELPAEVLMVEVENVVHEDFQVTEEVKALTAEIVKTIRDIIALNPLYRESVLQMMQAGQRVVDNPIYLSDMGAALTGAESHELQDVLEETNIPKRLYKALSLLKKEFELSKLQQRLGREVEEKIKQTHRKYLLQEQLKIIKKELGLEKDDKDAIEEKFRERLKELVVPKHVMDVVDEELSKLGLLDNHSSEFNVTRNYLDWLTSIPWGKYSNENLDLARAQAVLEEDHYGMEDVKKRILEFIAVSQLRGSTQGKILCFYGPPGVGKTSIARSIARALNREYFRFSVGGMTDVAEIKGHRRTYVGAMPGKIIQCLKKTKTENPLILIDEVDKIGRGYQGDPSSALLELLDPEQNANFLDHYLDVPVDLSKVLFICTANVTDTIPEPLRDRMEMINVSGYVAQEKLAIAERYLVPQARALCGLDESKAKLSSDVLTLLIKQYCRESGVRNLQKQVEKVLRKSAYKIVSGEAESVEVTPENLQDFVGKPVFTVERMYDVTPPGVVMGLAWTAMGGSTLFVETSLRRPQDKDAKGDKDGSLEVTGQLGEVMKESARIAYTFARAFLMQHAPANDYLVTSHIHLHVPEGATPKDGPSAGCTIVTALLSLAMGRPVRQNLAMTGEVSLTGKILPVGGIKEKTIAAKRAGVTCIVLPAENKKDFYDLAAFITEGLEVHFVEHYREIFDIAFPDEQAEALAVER", "test": "Time-dependent inhibition of human Lon peptidase activity", "type": "biochemical"}, "human Lon [6]": {"molecular_target": "T1, human Lon", "test": "Inhibition of α-casein degradation by hLon", "type": "biochemical", "conditions": "10 µM DBN93, 10 µM casein, 1 µM hLon, 5 mM ATP, SDS-PAGE", "how_it_was_run": "as §1"}, "[7]": {"conditions": "S. Typhimurium Lon, error s.e.m."}}, "note": "“Also recorded” adds a separate entry of the source.", "data": [{"substance": "dansyl-YRGIT-Abu-B(OH)2 [DBN93]", "values": [{"measurement": "effect on peptide cleavage in Lon-immunodepleted mitochondria", "setting": "[1]", "result": "no decrease in peptide cleavage"}, {"measurement": "inhibition of 20S proteasome catalyzed cleavage of FRETN 89–98", "setting": "human 20S proteasome", "result": "inhibited the cleavage; also recorded: inhibits"}, {"measurement": "inhibition of α-casein degradation by hClpXP", "setting": "human ClpXP [2]", "result": "not by hClpXP"}, {"measurement": "inhibition of hClpXP", "setting": "human ClpXP [3]; general statement", "result": "does not inhibit this protease; also recorded: not inhibited"}, {"measurement": "effect on cleavage of FRETN 89–98 by hClpXP", "setting": "human ClpXP [3]; up to 4 µM DBN93 (1 and 4 µM, Figure 5a)", "result": "not affected"}, {"measurement": "inhibition of StAR degradation in mitochondria", "setting": "[4]; 10 µM DBN93, 1 or 2 hr chase, rat mitochondria, n=3", "result": "inhibits degradation of StAR"}, {"measurement": "penetration of mitochondrial membranes", "setting": "[4]; intact rat mitochondria, 10 µM DBN93, inferred from StAR degradation", "result": "can penetrate the mitochondrial membranes"}, {"measurement": "inhibition of Lon", "setting": "S. Typhimurium Lon; 4 µM DBN93 (condition of the hClpXP test)", "result": "completely inhibited"}, {"measurement": "k3", "setting": "S. Typhimurium Lon; [7]", "result": "1.0 ± 0.3 × 10^5 M^−1s^−1"}, {"measurement": "k4", "setting": "S. Typhimurium Lon; [7]", "result": "0.022 ± 0.007", "unit": "s⁻¹"}, {"measurement": "k5", "setting": "S. Typhimurium Lon; [7]", "result": "0.0032 ± 0.0003", "unit": "s⁻¹"}, {"measurement": "k6", "setting": "S. Typhimurium Lon; [7]", "result": "0.00028 ± 0.00002", "unit": "s⁻¹"}, {"measurement": "time dependence of inhibition of hLon peptidase activity", "setting": "human Lon [5]; Figure 3, panel a", "result": "inhibited by DBN93 in a time-dependent manner"}, {"measurement": "Ki* of hLon vs Ki* of bacterial Lon", "setting": "human Lon [5]; overall inhibitor potency", "result": "comparable to the Ki* determined previously for bacterial Lon"}, {"measurement": "inhibition of α-casein degradation by hLon", "setting": "human Lon [6]", "result": "inhibited α-casein degradation by hLon"}]}]}
